Measurements taken from ChEMBL document CHEMBL1914334, “Discovery and characterization of potent and selective 4-oxo-4-(5-(5-phenyl-1,2,4-oxadiazol-3-yl)indolin-1-yl)butanoic acids as S1P₁ agonists” (Bioorg Med Chem Lett, 2011).
In brackets after ≈: the same amount, converted by molar mass. Each block holds one compound with its values, some of them ahead of it. Activity calls are given as the source filed them. The rule behind the calls is not given here.

What was measured:
[1] = biological target: T1, Sphingosine 1-phosphate receptor 1 (Homo sapiens, UniProt P21453); assay: Agonist activity at human S1P1 receptor expressed in HEK293 cells assessed as inhibition of forskolin-stimulated cAMP production after 1 hr by HTRF assay; format: functional, cell-based
Method in brief: (§1)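 Human S1P₁ cAMP HTRF read-out; each EC₅₀ is the mean of three or more replicates.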

[2] = test system: Mus musculus; assay: Immunomodulatory activity BALB/C mouse assessed as induction of lymphopenia at 0.3 to 3 mg/kg, po after 8 hrs; format: functional, organism-based
Method in brief: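 Male BALB/c mice were dosed orally at 0.3, 1.0 or 3.0 mg/kg, or with vehicle (0.5% methylcellulose in water). Blood lymphocytes were followed over time post-dose (mean ± SD). Observed values were fitted with an indirect PK/PD model.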

[3] = biological target: T1, Sphingosine 1-phosphate receptor 1; assay: Agonist activity at recombinant human S1P1 receptor expressed in HEK293 cells after 2 hrs by beta-arrestin assay; format: functional, cell-based
[4] = test system: Mus musculus; assay: Immunomodulatory activity BALB/C mouse assessed as induction of lymphopenia at 0.3 to 3 mg/kg, po after 24 hrs; format: functional, organism-based; details: 1 to 10 mg/kg, in the assay text read “1 to 10 mg/kg” for “0.3 to 3 mg/kg”
[5] = Metabolic stability in human liver microsomes assessed as half life; format: ADME, Microsome
[6] = biological target: Sphingosine 1-phosphate receptor 5 (Homo sapiens, UniProt Q9H228); assay: Agonist activity at recombinant human S1P5 receptor expressed in HEK293 cells after 2 hrs by beta-arrestin assay; format: functional, cell-based
[7] = test system: Salmonella typhimurium; assay: Mutagenic activity in Salmonella Typhimurium TA97a by Ames test in presence of S9 fraction; format: toxicity, organism-based; details: salmonella enterica subsp. enterica serovar typhimurium
[8] = Terminal half life in mouse; format: ADME, organism-based; details: in vivo, read-out: beta t1/2 (converted)
[9] = biological target: Sphingosine 1-phosphate receptor 1 (Rattus norvegicus, UniProt P48303); assay: Agonist activity at rat S1P1 receptor expressed in HEK293 cells assessed as inhibition of forskolin-stimulated cAMP production after 1 hr by HTRF assay; format: functional, cell-based
[10] = biological target: hERG (KCNH2) (Homo sapiens, UniProt Q12809); assay: Inhibition of human ERG at 3 uM by patch clamp assay
[11] = Clearance in Sprague-Dawley rat at 2 mg/kg, iv and 3 mg/kg, po; format: ADME, organism-based; details: in vivo
[12] = test system: Salmonella typhimurium; assay: Mutagenic activity in Salmonella Typhimurium TA97a by Ames test in absence of S9 fraction; format: toxicity, organism-based; details: salmonella enterica subsp. enterica serovar typhimurium
[13] = Cmax in Sprague-Dawley rat at 2 mg/kg, iv and 3 mg/kg, po; format: ADME, organism-based; details: in vivo
[14] = test system: Salmonella typhimurium; assay: Mutagenic activity in Salmonella Typhimurium TA100 by Ames test in absence of S9 fraction; format: toxicity, organism-based; details: salmonella enterica subsp. enterica serovar typhimurium
[15] = biological target: Sphingosine 1-phosphate receptor 2 (Homo sapiens, UniProt O95136); assay: Agonist activity at recombinant human S1P2 receptor expressed in HEK293 cells after 2 hrs by beta-arrestin assay; format: functional, cell-based
[16] = biological target: Cytochrome P450 2C9 (Homo sapiens, UniProt P11712); assay: Inhibition of CYP2C9; format: ADME
[17] = test system: Mus musculus; assay: Immunomodulatory activity in po dosed BALB/C mouse assessed as induction of lymphopenia after 16 hrs; format: functional, organism-based
Method in brief: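 Male BALB/c mice were dosed orally at 1, 3 or 10 mg/kg, or with vehicle (0.5% methylcellulose in water). Blood was sampled up to 24 h post-dose for lymphocyte counts and plasma drug levels (mean ± SD). An indirect PK/PD model was fitted to give the blood concentration suppressing lymphocytes by 50%.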

[18] = biological target: T2, Cytochrome P450 1A2 (Homo sapiens, UniProt P05177); assay: Inhibition of CYP1A2; format: ADME
T2 sequence (P05177 whole entry): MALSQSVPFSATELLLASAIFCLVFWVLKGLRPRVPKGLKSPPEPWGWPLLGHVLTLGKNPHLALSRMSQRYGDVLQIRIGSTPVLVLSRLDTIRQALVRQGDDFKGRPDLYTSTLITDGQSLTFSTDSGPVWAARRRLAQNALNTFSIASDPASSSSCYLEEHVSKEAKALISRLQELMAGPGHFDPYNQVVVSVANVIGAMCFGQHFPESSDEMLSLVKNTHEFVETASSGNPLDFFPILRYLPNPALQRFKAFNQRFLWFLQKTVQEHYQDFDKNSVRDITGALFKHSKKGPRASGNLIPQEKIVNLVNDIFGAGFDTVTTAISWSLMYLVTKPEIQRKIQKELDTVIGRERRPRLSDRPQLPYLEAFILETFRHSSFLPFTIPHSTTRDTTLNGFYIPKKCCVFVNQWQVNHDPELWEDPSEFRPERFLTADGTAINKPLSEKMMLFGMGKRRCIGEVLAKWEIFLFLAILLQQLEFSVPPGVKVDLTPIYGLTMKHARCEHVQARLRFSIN

[19] = Half life in Sprague-Dawley rat at 2 mg/kg, iv and 3 mg/kg, po; format: ADME, organism-based; details: in vivo
[20] = biological target: Sphingosine 1-phosphate receptor 3 (Homo sapiens, UniProt Q99500); assay: Agonist activity at recombinant human S1P3 receptor expressed in HEK293 cells after 2 hrs by beta-arrestin assay; format: functional, cell-based
[21] = Oral bioavailability in Sprague-Dawley rat at 3 mg/kg; format: ADME, organism-based; details: in vivo
[22] = test system: Salmonella typhimurium; assay: Mutagenic activity in Salmonella Typhimurium TA1535 by Ames test in absence of S9 fraction; format: toxicity, organism-based; details: salmonella enterica subsp. enterica serovar typhimurium
[23] = test system: Salmonella typhimurium; assay: Mutagenic activity in Salmonella Typhimurium TA98 by Ames test in absence of S9 fraction; format: toxicity, organism-based; details: salmonella enterica subsp. enterica serovar typhimurium
[24] = Metabolic stability in rat liver microsomes assessed as half life; format: ADME, Microsome
[25] = test system: Salmonella typhimurium; assay: Mutagenic activity in Salmonella Typhimurium TA98 by Ames test in presence of S9 fraction; format: toxicity, organism-based; details: salmonella enterica subsp. enterica serovar typhimurium
[26] = Tmax in Sprague-Dawley rat at 2 mg/kg, iv and 3 mg/kg, po; format: ADME, organism-based; details: in vivo
[27] = Agonist activity at dog S1P1 receptor expressed in HEK293 cells assessed as inhibition of forskolin-stimulated cAMP production after 1 hr by HTRF assay; format: functional, cell-based; details: HEK293, 1 h
[28] = Volume of distribution at steady state in Sprague-Dawley rat at 2 mg/kg, iv and 3 mg/kg, po; format: ADME, organism-based; details: in vivo, read-out: Vdss
[29] = biological target: Voltage-gated inwardly rectifying potassium channel KCNH2 (Homo sapiens, UniProt Q12809); assay: Displacement of [3H]astemizole from human ERG
[30] = AUC (0 to last) in Sprague-Dawley rat at 2 mg/kg, iv and 3 mg/kg, po; format: ADME, organism-based; details: plasma
[31] = test system: Salmonella typhimurium; assay: Mutagenic activity in Salmonella Typhimurium TA1535 by Ames test in presence of S9 fraction; format: toxicity, organism-based; details: salmonella enterica subsp. enterica serovar typhimurium
[32] = biological target: Cytochrome P450 3A4 (Homo sapiens, UniProt P08684); assay: Inhibition of CYP3A4; format: ADME
[33] = Protein binding in rat; format: ADME, organism-based; details: in vivo, read-out: PB (converted)
[34] = biological target: Sphingosine 1-phosphate receptor 1 (Mus musculus, UniProt O08530); assay: Agonist activity at mouse S1P1 receptor expressed in HEK293 cells assessed as inhibition of forskolin-stimulated cAMP production after 1 hr by HTRF assay; format: functional, cell-based
[35] = Agonist activity at monkey S1P1 receptor expressed in HEK293 cells assessed as inhibition of forskolin-stimulated cAMP production after 1 hr by HTRF assay; format: functional, cell-based; details: Macaca mulatta, HEK293, 1 h
[36] = biological target: T3, Sphingosine 1-phosphate receptor 4 (Homo sapiens, UniProt O95977); assay: Agonist activity at recombinant human S1P4 receptor expressed in HEK293 cells after 2 hrs by beta-arrestin assay; format: functional, cell-based
T3 sequence (O95977 whole entry): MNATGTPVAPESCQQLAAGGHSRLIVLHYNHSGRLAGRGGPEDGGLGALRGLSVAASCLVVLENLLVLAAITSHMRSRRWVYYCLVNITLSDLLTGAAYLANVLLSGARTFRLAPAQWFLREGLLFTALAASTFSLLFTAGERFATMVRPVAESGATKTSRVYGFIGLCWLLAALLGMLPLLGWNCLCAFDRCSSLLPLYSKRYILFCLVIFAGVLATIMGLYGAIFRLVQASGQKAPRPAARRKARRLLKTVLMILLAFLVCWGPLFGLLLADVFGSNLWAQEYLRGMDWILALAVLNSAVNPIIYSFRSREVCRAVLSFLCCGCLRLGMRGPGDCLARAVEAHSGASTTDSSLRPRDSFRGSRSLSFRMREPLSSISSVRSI

[37] = Protein binding in human; format: ADME, organism-based; details: in vivo, read-out: PB (converted)
[38] = biological target: Cytochrome P450 2D6 (Homo sapiens, UniProt P10635); assay: Inhibition of CYP2D6; format: ADME
[39] = test system: Salmonella typhimurium; assay: Mutagenic activity in Salmonella Typhimurium TA100 by Ames test in presence of S9 fraction; format: toxicity, organism-based; details: salmonella enterica subsp. enterica serovar typhimurium
[40] = biological target: Cytochrome P450 2C19 (Homo sapiens, UniProt P33261); assay: Inhibition of CYP2C19; format: ADME
[41] = Aqueous solubility of the compound; format: physicochemical; details: buffer
[42] = biological target: T1, Sphingosine 1-phosphate receptor 1; assay: Agonist activity at human S1P1 receptor; format: functional; method in brief: as §1

T1 sequence (P21453 whole entry): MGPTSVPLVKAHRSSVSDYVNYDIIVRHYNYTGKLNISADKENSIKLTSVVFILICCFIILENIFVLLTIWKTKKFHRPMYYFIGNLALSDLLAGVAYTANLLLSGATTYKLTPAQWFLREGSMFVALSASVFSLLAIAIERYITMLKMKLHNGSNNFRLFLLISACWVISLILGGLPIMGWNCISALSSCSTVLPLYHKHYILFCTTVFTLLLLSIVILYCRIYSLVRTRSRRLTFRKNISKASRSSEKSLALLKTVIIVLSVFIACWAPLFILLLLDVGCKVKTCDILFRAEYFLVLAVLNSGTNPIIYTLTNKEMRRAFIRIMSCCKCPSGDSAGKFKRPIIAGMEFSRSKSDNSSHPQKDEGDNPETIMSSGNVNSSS
Sphingosine 1-phosphate receptor 3, sequence (Q99500 whole entry): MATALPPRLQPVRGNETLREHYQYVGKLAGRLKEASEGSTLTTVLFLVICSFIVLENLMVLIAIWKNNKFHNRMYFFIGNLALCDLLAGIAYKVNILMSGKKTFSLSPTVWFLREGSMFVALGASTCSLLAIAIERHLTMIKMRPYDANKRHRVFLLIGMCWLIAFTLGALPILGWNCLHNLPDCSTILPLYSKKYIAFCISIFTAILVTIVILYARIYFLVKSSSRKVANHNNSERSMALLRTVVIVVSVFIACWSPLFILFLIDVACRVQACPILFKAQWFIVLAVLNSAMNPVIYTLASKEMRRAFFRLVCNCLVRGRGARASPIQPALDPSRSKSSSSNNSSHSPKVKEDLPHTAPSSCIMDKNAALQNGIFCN
Sphingosine 1-phosphate receptor 5, sequence (Q9H228 whole entry): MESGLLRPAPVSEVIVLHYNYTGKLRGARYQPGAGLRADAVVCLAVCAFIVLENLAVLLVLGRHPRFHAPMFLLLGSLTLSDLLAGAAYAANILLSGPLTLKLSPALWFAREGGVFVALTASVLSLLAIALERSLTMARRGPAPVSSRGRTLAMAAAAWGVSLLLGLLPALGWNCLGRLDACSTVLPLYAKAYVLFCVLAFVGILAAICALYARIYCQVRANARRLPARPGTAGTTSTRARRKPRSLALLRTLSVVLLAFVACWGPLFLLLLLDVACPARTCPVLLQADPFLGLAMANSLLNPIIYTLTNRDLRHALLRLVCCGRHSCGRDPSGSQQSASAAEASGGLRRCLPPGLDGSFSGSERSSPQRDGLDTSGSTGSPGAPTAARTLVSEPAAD
Sphingosine 1-phosphate receptor 1 (Mus musculus, UniProt O08530), sequence (O08530 whole entry): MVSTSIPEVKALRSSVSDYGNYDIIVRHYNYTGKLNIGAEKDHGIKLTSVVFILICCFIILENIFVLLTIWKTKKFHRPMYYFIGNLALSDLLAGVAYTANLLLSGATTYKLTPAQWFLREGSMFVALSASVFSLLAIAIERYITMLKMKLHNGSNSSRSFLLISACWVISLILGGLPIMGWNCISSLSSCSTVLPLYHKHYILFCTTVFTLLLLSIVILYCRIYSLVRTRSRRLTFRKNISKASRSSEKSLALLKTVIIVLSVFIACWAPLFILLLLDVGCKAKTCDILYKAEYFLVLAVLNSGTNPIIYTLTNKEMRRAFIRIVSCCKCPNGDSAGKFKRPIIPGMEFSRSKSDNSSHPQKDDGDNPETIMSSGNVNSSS
hERG (KCNH2), sequence (Q12809 whole entry): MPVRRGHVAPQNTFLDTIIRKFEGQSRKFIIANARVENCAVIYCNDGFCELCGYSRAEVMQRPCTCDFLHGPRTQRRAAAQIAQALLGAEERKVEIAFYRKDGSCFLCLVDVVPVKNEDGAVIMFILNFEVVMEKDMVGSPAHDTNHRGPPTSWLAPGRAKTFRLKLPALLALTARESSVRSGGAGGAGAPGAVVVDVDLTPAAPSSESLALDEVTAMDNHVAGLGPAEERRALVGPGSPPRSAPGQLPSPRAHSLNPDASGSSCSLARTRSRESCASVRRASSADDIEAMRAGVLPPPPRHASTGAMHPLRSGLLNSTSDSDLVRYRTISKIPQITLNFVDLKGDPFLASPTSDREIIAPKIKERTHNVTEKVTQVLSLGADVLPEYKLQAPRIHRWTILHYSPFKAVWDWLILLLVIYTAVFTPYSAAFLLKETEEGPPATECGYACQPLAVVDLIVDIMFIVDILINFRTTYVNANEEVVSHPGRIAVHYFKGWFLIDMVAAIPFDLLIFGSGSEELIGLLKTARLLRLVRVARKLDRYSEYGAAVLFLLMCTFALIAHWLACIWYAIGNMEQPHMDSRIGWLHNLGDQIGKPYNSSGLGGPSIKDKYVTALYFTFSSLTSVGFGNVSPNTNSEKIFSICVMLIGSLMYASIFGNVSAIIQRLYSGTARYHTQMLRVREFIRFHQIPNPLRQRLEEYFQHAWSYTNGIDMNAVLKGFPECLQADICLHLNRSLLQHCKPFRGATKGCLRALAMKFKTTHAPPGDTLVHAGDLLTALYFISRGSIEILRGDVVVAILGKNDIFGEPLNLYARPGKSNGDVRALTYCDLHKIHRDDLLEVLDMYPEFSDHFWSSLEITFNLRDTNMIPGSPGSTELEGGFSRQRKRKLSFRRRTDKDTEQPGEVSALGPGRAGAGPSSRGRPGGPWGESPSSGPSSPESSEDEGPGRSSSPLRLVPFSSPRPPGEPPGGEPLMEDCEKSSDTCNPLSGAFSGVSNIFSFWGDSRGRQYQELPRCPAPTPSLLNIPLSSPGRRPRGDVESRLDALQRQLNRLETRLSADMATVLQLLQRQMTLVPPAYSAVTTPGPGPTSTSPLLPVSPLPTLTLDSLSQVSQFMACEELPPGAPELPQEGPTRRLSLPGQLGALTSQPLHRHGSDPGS
Voltage-gated inwardly rectifying potassium channel KCNH2, sequence (Q12809 whole entry): as above
Cytochrome P450 2C19, sequence (P33261 whole entry): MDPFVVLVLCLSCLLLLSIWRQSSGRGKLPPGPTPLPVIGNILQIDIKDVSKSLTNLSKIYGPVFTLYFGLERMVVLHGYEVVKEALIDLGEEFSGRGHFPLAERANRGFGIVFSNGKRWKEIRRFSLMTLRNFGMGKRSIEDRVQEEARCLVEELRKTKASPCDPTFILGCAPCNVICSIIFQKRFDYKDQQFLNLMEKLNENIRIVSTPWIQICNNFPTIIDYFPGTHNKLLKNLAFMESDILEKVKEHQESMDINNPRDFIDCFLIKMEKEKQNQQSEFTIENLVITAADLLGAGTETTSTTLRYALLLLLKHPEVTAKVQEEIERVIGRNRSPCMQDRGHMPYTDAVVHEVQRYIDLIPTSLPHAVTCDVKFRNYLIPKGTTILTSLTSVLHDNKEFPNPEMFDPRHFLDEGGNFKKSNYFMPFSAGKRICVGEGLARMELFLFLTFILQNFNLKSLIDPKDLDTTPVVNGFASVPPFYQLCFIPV
Sphingosine 1-phosphate receptor 2, sequence (O95136 whole entry): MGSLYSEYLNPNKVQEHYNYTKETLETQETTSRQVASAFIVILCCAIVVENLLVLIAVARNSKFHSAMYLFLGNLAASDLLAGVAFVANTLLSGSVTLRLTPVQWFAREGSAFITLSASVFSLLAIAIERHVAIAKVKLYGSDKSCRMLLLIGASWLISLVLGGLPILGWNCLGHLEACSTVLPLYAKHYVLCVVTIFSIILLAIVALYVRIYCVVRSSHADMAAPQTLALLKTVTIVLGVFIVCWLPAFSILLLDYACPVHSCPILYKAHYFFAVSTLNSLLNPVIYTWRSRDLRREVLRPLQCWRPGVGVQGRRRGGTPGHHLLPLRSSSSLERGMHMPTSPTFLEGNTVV

SMILES: CC(C)Oc1ccc(-c2nc(-c3ccc4c(c3)CCN4C(=O)CCC(=O)O)no2)cc1C#N
EC50 [1]: 1.1 nM
Activity [2]: Active
EC50 [3]: 6.8 nM

SMILES: N#Cc1cc(OC(F)(F)F)cc(-c2nc(-c3ccc4c(c3)CCN4C(=O)CCC(=O)O)no2)c1
Activity [4]: inactive
half-life [5]: > 1 h
EC50 [6]: 109 nM
Activity [7]: Non-toxic
half-life [8]: 3 h
EC50 [9]: 1 nM
inhibition at 3 µM [10]: 13%
clearance [11]: 0.75 mL/min/kg
Activity [12]: Non-toxic
Cmax [13]: 3820 ng/mL
Activity [14]: Non-toxic
EC50 [15]: > 100000 nM
EC50 [1]: 1.2 nM
IC50 [16]: > 50000 nM
IC50 [17]: 0.431 µg/mL (≈ 0.912 µM)
IC50 [18]: > 50000 nM
half-life [19]: 2.9 h
EC50 [20]: > 100000 nM
bioavailability [21]: 32.8%
Activity [22]: Non-toxic
Activity [23]: Non-toxic
half-life [24]: > 1 h
Activity [25]: Non-toxic
Tmax [26]: 2 h
EC50 [27]: 0.7 nM
Vd [28]: 0.275 L/kg
IC50 [29]: > 100000 nM
AUC(0-t) [30]: 20200 ng·h/mL
Activity [31]: Non-toxic
IC50 [32]: > 50000 nM
fraction unbound [33]: 0.007
EC50 [34]: 1.1 nM
EC50 [35]: 0.8 nM
EC50 [36]: 1330 nM
fraction unbound [37]: 0.003
IC50 [38]: > 50000 nM
Activity [39]: Non-toxic
IC50 [40]: > 50000 nM
EC50 [3]: 31 nM

More lines, now with the values ahead:

EC50 [1]: 1.63 nM
solubility [41]: < 10 µg/mL
SMILES: N[C@@H](CC(=O)N1CCc2cc(-c3noc(-c4cc(C(F)(F)F)cc(C(F)(F)F)c4)n3)ccc21)C(=O)O

EC50 [42]: 9.4 nM
EC50 [1]: 7.2 nM
SMILES: FC(F)(F)c1cc(-c2nc(-c3ccc4[nH]ncc4c3)no2)cc(C(F)(F)F)c1

EC50 [1]: 406 nM
SMILES: FC(F)(F)c1cc(-c2nc(N3CCc4[nH]cnc4C3)no2)cc(C(F)(F)F)c1
